Assay results reported in ChEMBL document CHEMBL4330096, “Discovery of potent and selective 5-azaindazole inhibitors of leucine-rich repeat kinase 2 (LRRK2) - Part 1” (Bioorg Med Chem Lett, 2019).

What was measured:
[1] = target: T1, Serine/threonine-protein kinase BRSK2 (Homo sapiens) (UniProt Q8IWQ3); assay: Inhibition of BRSK2 (unknown origin) at 10 uM relative to control
T1 sequence (whole entry): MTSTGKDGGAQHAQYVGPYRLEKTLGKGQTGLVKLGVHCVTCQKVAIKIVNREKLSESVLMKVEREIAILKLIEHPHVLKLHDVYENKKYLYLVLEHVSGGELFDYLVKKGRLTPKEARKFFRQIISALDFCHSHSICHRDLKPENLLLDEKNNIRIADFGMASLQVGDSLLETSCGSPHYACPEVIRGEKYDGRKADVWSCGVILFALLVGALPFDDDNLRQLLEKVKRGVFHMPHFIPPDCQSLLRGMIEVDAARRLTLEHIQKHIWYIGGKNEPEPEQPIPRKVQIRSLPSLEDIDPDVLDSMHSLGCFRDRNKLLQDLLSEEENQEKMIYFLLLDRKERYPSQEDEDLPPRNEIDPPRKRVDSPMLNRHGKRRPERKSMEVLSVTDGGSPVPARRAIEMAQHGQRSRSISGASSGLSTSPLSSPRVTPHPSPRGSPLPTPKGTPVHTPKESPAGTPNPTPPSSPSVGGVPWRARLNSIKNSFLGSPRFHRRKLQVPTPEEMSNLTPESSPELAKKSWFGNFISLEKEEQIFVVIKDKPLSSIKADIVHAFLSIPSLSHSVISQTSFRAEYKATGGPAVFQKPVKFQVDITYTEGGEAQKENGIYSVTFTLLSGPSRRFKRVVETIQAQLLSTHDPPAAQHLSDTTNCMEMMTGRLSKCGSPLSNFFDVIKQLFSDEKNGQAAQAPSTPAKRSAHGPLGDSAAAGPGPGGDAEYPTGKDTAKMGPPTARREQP
Outline: (§1)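 Single-point screen of each compound against a panel of 59 protein kinases, at 1 or 10 μM. The panel data are also summarised as a rescaled geometric mean selectivity score.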

[2] = target: T2, Serine/threonine-protein kinase 3 (Homo sapiens) (UniProt Q13188); assay: Inhibition of MST2 (unknown origin) at 10 uM relative to control
T2 sequence (whole entry): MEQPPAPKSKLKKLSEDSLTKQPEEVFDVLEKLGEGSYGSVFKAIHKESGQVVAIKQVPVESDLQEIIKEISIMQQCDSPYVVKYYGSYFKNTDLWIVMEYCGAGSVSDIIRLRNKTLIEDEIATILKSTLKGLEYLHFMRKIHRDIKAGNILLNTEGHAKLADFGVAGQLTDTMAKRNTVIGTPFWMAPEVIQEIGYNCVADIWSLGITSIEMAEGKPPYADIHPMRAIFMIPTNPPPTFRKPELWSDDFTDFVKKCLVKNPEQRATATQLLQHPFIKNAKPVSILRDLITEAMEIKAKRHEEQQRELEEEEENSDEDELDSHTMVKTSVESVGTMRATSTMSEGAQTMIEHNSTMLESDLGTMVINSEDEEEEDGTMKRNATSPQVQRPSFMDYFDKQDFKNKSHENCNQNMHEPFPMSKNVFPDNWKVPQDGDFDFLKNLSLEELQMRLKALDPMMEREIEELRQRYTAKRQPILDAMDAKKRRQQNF
Outline: (§2)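 Single-concentration screen of each compound against a 59-protein-kinase panel, run at 10 µM or 1 µM. Activity relative to control is shown as a heat map across the panel.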

[3] = target: Calcium/calmodulin-dependent protein kinase type 1 (Homo sapiens) (UniProt Q14012); assay: Inhibition of CAMK1 (unknown origin) at 1 uM relative to control; outline: as §1
Chain of Calcium/calmodulin-dependent protein kinase type 1 (Homo sapiens) (Q14012 whole entry, looked up): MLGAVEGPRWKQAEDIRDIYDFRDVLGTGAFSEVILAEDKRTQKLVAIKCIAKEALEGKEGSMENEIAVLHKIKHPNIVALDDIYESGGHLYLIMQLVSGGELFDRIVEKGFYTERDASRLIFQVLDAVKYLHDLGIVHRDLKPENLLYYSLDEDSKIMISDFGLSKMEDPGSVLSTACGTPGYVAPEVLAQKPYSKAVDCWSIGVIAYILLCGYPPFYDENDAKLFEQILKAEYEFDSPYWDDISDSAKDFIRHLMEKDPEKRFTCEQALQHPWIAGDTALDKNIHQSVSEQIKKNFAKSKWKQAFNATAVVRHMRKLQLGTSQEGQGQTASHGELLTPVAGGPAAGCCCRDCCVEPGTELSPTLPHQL

[4] = target: Calcium/calmodulin-dependent protein kinase kinase 2 (Homo sapiens) (UniProt Q96RR4); assay: Inhibition of CAMKKb (unknown origin) at 1 uM relative to control; outline: as §1
Chain of Calcium/calmodulin-dependent protein kinase kinase 2 (Homo sapiens) (Q96RR4 2-588 limits assumed): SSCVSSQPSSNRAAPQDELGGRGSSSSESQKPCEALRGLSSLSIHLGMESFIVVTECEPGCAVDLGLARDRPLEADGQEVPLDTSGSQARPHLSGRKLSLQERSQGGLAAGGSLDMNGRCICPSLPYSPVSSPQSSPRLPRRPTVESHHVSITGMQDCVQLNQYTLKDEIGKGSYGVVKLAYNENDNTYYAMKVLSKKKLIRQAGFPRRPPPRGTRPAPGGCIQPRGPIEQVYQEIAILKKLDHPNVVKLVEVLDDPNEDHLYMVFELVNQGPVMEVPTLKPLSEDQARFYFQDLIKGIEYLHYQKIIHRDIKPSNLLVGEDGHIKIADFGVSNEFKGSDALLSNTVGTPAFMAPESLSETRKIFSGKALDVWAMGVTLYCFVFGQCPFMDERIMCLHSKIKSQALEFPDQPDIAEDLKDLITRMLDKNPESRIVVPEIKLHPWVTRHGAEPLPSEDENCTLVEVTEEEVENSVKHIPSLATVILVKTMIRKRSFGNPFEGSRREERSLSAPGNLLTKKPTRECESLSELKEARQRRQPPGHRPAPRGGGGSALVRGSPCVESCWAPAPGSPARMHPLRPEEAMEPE

[5] = target: Serine/threonine-protein kinase Chk2 (Homo sapiens) (UniProt O96017); assay: Inhibition of CHK2 (unknown origin) at 1 uM relative to control; outline: as §1
Chain of Serine/threonine-protein kinase Chk2 (Homo sapiens) (O96017 whole entry): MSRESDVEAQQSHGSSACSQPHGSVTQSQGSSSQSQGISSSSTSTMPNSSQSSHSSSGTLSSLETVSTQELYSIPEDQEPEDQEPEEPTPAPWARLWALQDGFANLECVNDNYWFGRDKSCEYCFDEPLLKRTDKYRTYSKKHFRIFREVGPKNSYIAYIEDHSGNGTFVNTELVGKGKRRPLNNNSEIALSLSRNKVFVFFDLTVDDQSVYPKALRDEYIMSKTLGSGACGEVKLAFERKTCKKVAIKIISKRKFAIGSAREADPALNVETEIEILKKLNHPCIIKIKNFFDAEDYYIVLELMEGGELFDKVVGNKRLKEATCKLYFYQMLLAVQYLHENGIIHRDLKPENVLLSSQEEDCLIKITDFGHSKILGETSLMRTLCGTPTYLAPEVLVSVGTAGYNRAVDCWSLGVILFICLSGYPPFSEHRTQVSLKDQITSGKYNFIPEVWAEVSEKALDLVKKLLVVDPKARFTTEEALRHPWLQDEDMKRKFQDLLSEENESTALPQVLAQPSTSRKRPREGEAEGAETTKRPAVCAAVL

[6] = target: Dual specificity mitogen-activated protein kinase kinase 1 (Homo sapiens) (UniProt Q02750); assay: Inhibition of MKK1 (unknown origin) at 1 uM relative to control; outline: as §2
Chain of Dual specificity mitogen-activated protein kinase kinase 1 (Homo sapiens) (Q02750 whole entry): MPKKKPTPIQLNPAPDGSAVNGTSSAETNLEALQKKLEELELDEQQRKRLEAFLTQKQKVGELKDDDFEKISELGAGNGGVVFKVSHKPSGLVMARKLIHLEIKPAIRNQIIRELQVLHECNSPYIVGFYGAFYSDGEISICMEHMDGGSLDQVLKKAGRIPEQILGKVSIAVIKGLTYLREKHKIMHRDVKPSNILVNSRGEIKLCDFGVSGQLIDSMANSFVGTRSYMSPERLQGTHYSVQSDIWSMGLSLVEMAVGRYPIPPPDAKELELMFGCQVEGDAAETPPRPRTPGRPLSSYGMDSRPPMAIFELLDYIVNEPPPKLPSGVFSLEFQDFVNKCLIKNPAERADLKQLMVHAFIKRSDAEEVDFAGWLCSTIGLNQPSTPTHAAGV

[7] = target: T3, Serine/threonine-protein kinase D1 (Homo sapiens) (UniProt Q15139); assay: Inhibition of PKD1 (unknown origin) at 1 uM relative to control; outline: as §2
T3 sequence (whole entry): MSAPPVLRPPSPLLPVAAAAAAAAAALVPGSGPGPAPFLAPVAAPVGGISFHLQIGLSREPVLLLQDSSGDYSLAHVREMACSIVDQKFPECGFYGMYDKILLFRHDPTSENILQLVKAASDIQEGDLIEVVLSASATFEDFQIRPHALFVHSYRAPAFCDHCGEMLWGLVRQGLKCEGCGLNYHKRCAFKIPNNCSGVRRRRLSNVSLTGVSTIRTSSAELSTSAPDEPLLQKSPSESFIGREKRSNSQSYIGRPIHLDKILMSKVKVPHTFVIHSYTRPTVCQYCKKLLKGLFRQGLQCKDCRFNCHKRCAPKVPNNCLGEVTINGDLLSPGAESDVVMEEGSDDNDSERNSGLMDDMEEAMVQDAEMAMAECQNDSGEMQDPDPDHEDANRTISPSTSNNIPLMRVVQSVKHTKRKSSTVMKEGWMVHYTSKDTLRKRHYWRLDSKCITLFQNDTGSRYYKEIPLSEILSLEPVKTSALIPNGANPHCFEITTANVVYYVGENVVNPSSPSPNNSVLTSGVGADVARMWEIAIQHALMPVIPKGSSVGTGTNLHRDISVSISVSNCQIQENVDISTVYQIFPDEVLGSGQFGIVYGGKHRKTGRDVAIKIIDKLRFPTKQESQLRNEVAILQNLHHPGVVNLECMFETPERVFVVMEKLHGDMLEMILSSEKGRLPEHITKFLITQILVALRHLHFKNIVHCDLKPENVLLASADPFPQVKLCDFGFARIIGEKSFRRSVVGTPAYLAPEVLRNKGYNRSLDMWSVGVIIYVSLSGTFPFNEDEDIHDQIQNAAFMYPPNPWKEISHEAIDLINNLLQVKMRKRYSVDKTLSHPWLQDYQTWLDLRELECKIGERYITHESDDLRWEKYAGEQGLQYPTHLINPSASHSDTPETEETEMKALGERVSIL

[8] = target: Proto-oncogene tyrosine-protein kinase Src (Homo sapiens) (UniProt P12931); assay: Inhibition of Src (unknown origin) at 1 uM relative to control
Chain of Proto-oncogene tyrosine-protein kinase Src (Homo sapiens) (P12931 2-536 limits assumed): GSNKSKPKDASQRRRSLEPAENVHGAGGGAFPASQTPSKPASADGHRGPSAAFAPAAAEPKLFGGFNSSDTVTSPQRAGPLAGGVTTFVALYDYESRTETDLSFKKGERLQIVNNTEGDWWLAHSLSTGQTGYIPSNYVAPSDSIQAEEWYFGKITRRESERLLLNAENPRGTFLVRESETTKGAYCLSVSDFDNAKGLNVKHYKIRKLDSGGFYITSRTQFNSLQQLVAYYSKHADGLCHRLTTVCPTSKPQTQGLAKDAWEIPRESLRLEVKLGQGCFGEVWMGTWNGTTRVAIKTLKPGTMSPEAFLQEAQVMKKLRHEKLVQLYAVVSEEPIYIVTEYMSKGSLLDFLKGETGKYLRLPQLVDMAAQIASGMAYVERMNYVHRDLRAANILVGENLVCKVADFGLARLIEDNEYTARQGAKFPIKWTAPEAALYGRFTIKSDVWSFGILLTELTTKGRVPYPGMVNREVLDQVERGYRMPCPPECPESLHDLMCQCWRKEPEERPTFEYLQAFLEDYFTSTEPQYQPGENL
Outline: (§3)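 Single-concentration screen across a panel of 59 protein kinases, with each compound tested at one fixed concentration. The read-out is residual kinase activity relative to control. Panel results are also condensed into a rescaled geometric mean (RGM) selectivity score.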

[9] = target: Tyrosine-protein kinase SYK (Homo sapiens) (UniProt P43405); assay: Inhibition of SYK (unknown origin) at 1 uM relative to control; outline: as §3
[10] = target: Tyrosine-protein kinase Yes (Homo sapiens) (UniProt P07947); assay: Inhibition of YES1 (unknown origin) at 1 uM relative to control; outline: as §3
Chain of Tyrosine-protein kinase Yes (Homo sapiens) (P07947 2-543 limits assumed): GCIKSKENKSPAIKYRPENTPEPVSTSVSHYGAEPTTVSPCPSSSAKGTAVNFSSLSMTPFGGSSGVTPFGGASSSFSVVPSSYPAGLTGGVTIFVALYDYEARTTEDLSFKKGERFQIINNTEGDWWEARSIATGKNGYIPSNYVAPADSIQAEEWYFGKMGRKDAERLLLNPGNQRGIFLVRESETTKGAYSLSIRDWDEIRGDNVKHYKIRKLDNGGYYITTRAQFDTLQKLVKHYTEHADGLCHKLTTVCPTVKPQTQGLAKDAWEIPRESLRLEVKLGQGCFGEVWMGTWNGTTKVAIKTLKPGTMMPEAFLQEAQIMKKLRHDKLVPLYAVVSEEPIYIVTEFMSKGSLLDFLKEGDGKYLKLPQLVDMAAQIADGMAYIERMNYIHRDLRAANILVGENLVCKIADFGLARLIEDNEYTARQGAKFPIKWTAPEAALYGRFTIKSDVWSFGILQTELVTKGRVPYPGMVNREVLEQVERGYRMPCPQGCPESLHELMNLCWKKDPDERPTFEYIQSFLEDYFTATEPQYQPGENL

Row | Structure (SMILES) | inhibition [1] [%] | inhibition [2] [%] | inhibition [3] [%] | inhibition [4] [%] | inhibition [5] [%] | inhibition [6] [%] | inhibition [7] [%] | inhibition [8] [%] | inhibition [9] [%] | inhibition [10] [%]
1 | Cc1n[nH]c2ccnc(NC3CCCCC3)c12 | 46 | 80 |  |  |  |  |  |  |  | 
2 | Cc1n[nH]c2ccnc(Nc3ccc4ncsc4c3)c12 | 35 | 72 |  |  |  |  |  |  |  | 
3 | c1cc(-c2n[nH]c3ccnc(OC4CCOCC4)c23)cc(N2CCOCC2)n1 |  |  | 7 | 0 | 0 | 7 | 7 | 0 | 0 | 9
4 | Cc1n[nH]c2ccnc(Nc3ccccc3F)c12 | 68 | 66 |  |  |  |  |  |  |  | 
5 | Cc1n[nH]c2ccnc(OC3CCCCC3)c12 | 67 | 79 |  |  |  |  |  |  |  | 
6 | CC(C)n1cc(-c2n[nH]c3ccnc(OC4CCOCC4)c23)cn1 |  |  | 36 | 1 | 29 | 57 | 41 | 0 | 0 | 0
